Data taken from ChEMBL document CHEMBL1681666, “Synthesis and in vitro screening of novel N-benzyl aplysinopsin analogs as potential anticancer agents” (2011).

Assays:
Type in all cases: functional
[1] = tested on: M14; test: Anticancer activity against human M14 cells
Procedure, shortened: (§1)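 NCI 60-cell human tumour panel (leukemia, lung, colon, CNS, melanoma, ovarian, renal, prostate, breast). A first-stage single-dose screen at 10 µM was run. Compounds giving over 60% growth inhibition in at least eight lines went on to a five-dose response. Effect was plotted against log10 molar concentration per line. GI50 is the concentration giving 50% reduction in net protein increase versus control cells. LC50 is the concentration lethal to 50% of cells.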

[2] = tested on: A498; test: Anticancer activity against human A498 cells; procedure, shortened: as §1
[3] = tested on: BT-549; test: Anticancer activity against human BT549 cells; procedure, shortened: as §1
[4] = tested on: UACC-62; test: Anticancer activity against human UACC62 cells
Procedure, shortened: (§2)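 NCI 60-cell-line panel. A single-dose (10 µM) prescreen was run first. Compounds giving over 60% growth inhibition in at least eight lines then went to five-dose response studies. Dose-response curves of effect versus log10 concentration. GI50 is the molar concentration giving a 50% reduction in net protein increase versus control cells. LC50 is the concentration lethal to 50% of cells.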

[5] = tested on: IGROV-1; test: Anticancer activity against human IGROV1 cells; procedure, shortened: as §1
[6] = tested on: SF-539; test: Anticancer activity against human SF539 cells; procedure, shortened: as §1
[7] = tested on: UO-31; test: Anticancer activity against human UO31 cells; procedure, shortened: as §2
[8] = tested on: UACC-257; test: Anticancer activity against human UACC257 cells; procedure, shortened: as §2
[9] = tested on: SF-295; test: Anticancer activity against human SF295 cells; procedure, shortened: as §1
[10] = tested on: OVCAR-5; test: Anticancer activity against human OVCAR5 cells; procedure, shortened: as §1
[11] = tested on: SNB-75; test: Anticancer activity against human SNB75 cells; procedure, shortened: as §2
[12] = tested on: SK-MEL-2; test: Anticancer activity against human SK-MEL-2 cells; procedure, shortened: as §1
[13] = tested on: 786-0; test: Anticancer activity against human 786-0 cells; procedure, shortened: as §1
[14] = tested on: SW-620; test: Anticancer activity against human SW620 cells; procedure, shortened: as §2
[15] = tested on: OVCAR-3; test: Anticancer activity against human OVCAR3 cells; procedure, shortened: as §1
[16] = tested on: NCI-H460; test: Anticancer activity against human NCI-H460 cells; procedure, shortened: as §1
[17] = tested on: TK-10; test: Anticancer activity against human TK10 cells; procedure, shortened: as §2
[18] = tested on: SF-268; test: Anticancer activity against human SF268 cells; procedure, shortened: as §1
[19] = tested on: MDA-MB-468; test: Anticancer activity against human MDA-MB-468 cells; procedure, shortened: as §1
[20] = tested on: SNB-19; test: Anticancer activity against human SNB19 cells; procedure, shortened: as §1
[21] = tested on: SN12C; test: Anticancer activity against human SN12C cells; procedure, shortened: as §1
[22] = tested on: HCC 2998; test: Anticancer activity against human HCC2998 cells; procedure, shortened: as §1
[23] = tested on: ACHN; test: Anticancer activity against human ACHN cells; procedure, shortened: as §1
[24] = tested on: HCT-116; test: Anticancer activity against human HCT116 cells; procedure, shortened: as §1
[25] = tested on: KM12; test: Anticancer activity against human KM12 cells; procedure, shortened: as §1
[26] = tested on: HT-29; test: Anticancer activity against human HT-29 cells; procedure, shortened: as §1
[27] = tested on: NCI-H322M; test: Anticancer activity against human NCI-H322M cells; procedure, shortened: as §1
[28] = tested on: T47D; test: Anticancer activity against human T47D cells; procedure, shortened: as §2
[29] = tested on: HOP-62; test: Anticancer activity against human HOP62 cells; procedure, shortened: as §1
[30] = tested on: U-251; test: Anticancer activity against human U251 cells; procedure, shortened: as §2
[31] = tested on: EKVX; test: Anticancer activity against human EKVX cells; procedure, shortened: as §1
[32] = tested on: COLO 205; test: Anticancer activity against human COLO205 cells; procedure, shortened: as §1
[33] = tested on: SK-MEL-5; test: Anticancer activity against human SK-MEL-5 cells; procedure, shortened: as §1
[34] = tested on: SK-OV-3; test: Anticancer activity against human SKOV3 cells; procedure, shortened: as §1
[35] = tested on: CCRF-CEM; test: Anticancer activity against human CCRF-CEM cells; procedure, shortened: as §1
[36] = tested on: MOLT-4; test: Anticancer activity against human MOLT4 cells; procedure, shortened: as §1
[37] = tested on: NCI-H23; test: Anticancer activity against human NCI-H23 cells; procedure, shortened: as §1
[38] = Anticancer activity against human Hs 578T cells; procedure, shortened: as §1
[39] = tested on: PC-3; test: Anticancer activity against human PC3 cells; procedure, shortened: as §1
[40] = tested on: HL-60(TB); test: Anticancer activity against human HL-60(TB) cells; procedure, shortened: as §1
[41] = tested on: MCF7; test: Anticancer activity against human MCF7 cells; procedure, shortened: as §1
[42] = tested on: Malme-3M; test: Anticancer activity against human MALME-3M cells; procedure, shortened: as §1
[43] = tested on: LOX IMVI; test: Anticancer activity against human LOXIMVI cells; procedure, shortened: as §1
[44] = tested on: NCI-H226; test: Anticancer activity against human NCI-H226 cells; procedure, shortened: as §1
[45] = tested on: OVCAR-4; test: Anticancer activity against human OVCAR4 cells; procedure, shortened: as §1
[46] = tested on: K562; test: Anticancer activity against human K562 cells; procedure, shortened: as §1
[47] = tested on: OVCAR-8; test: Anticancer activity against human OVCAR8 cells; procedure, shortened: as §1
[48] = tested on: RXF 393; test: Anticancer activity against human RXF393 cells; procedure, shortened: as §1
[49] = tested on: SK-MEL-28; test: Anticancer activity against human SK-MEL-28 cells; procedure, shortened: as §1
[50] = tested on: MDA-MB-435; test: Anticancer activity against human MDA-MB-435 cells; procedure, shortened: as §1
[51] = tested on: MDA-MB-231; test: Anticancer activity against human MDA-MB-231 cells; procedure, shortened: as §1
[52] = Anticancer activity against human NCI/ADR cells; details: NCI/ADR-RES; procedure, shortened: as §1
[53] = Anticancer activity against human […] cells; procedure, shortened: as §1
[54] = tested on: A549; test: Anticancer activity against human A549 cells; procedure, shortened: as §1
[55] = tested on: CAKI-1; test: Anticancer activity against human Caki1 cells; procedure, shortened: as §1
[56] = read-out: LC50 (the source's name)

COC(=O)c1ccc2c(/C=C3\NC(=O)NC3=O)cn(Cc3ccc(C#N)cc3)c2c1 gave a GI50 [1] of 1430 nM, a CC50 [1, 56] greater than 100 µM and a GI50 [2] of 550 nM. For the same compound, the CC50 [2, 56] was greater than 100 µM, the GI50 [3] was 1240 nM and the CC50 [3, 56] was greater than 100 µM. The GI50 [4] was 1270 nM, the CC50 [4, 56] was 51 µM and the GI50 [5] was 660 nM. The CC50 [5, 56] was greater than 100 µM, the GI50 [6] was 2390 nM and the CC50 [6, 56] was greater than 100 µM. For the same compound, the GI50 [7] was 2700 nM, the CC50 [7, 56] was greater than 100 µM and the GI50 [8] was 4.2 µM. For the same compound, the CC50 [8, 56] was greater than 100 µM, the GI50 [9] was 3.09 µM and the CC50 [9, 56] was greater than 100 µM. It also gave a GI50 [10] of 5.51 µM, a CC50 [10, 56] greater than 100 µM and a GI50 [11] of 4.6 µM. It also gave a CC50 [11, 56] greater than 100 µM, a GI50 [12] of 300 nM and a CC50 [12, 56] of 30.6 µM. The GI50 [13] was 2360 nM, the CC50 [13, 56] was greater than 100 µM and the GI50 [14] was 2270 nM. It also gave a CC50 [14, 56] greater than 100 µM, a GI50 [15] of 2050 nM and a CC50 [15, 56] greater than 100 µM. It also gave a GI50 [16] of 2910 nM, a CC50 [16, 56] greater than 100 µM and a GI50 [17] of 3.87 µM. The CC50 [17, 56] was greater than 100 µM, the GI50 [18] was 4.22 µM and the CC50 [18, 56] was greater than 100 µM. The GI50 [19] was 4.14 µM, the CC50 [19, 56] was greater than 100 µM and the GI50 [20] was 3.77 µM. For the same compound, the CC50 [20, 56] was greater than 100 µM, the GI50 [21] was 2800 nM and the CC50 [21, 56] was greater than 100 µM. For the same compound, the GI50 [22] was 2430 nM, the CC50 [22, 56] was 85 µM and the GI50 [23] was 2080 nM. The CC50 [23, 56] was greater than 100 µM, the GI50 [24] was 1210 nM and the CC50 [24, 56] was greater than 100 µM. The GI50 [25] was 3.73 µM, the CC50 [25, 56] was greater than 100 µM and the GI50 [26] was 5.99 µM. It also gave a CC50 [26, 56] greater than 100 µM, a GI50 [27] of 720 nM and a CC50 [27, 56] greater than 100 µM. The GI50 [28] was 1500 nM, the CC50 [28, 56] was greater than 100 µM and the GI50 [29] was 3.58 µM. For the same compound, the CC50 [29, 56] was 73 µM, the GI50 [30] was 2030 nM and the CC50 [30, 56] was 59.1 µM. For the same compound, the GI50 [31] was 4.22 µM, the CC50 [31, 56] was greater than 100 µM and the GI50 [32] was 3.16 µM. It also gave a CC50 [32, 56] greater than 100 µM, a GI50 [33] of 3.25 µM and a CC50 [33, 56] greater than 100 µM. The GI50 [34] was 860 nM, the CC50 [34, 56] was 79.8 µM and the GI50 [35] was 3.06 µM. For the same compound, the CC50 [35, 56] was greater than 100 µM, the GI50 [36] was 1380 nM and the CC50 [36, 56] was greater than 100 µM. The GI50 [37] was 4.07 µM, the CC50 [37, 56] was greater than 100 µM and the GI50 [38] was 970 nM. For the same compound, the CC50 [38, 56] was greater than 100 µM, the GI50 [39] was 2440 nM and the CC50 [39, 56] was greater than 100 µM. For the same compound, the GI50 [40] was 2540 nM, the CC50 [40, 56] was greater than 100 µM and the GI50 [41] was 3.55 µM. It also gave a CC50 [41, 56] greater than 100 µM, a GI50 [42] of 2010 nM and a CC50 [42, 56] greater than 100 µM. The GI50 [43] was 1430 nM, the CC50 [43, 56] was greater than 100 µM and the GI50 [44] was 5.94 µM. The CC50 [44, 56] was greater than 100 µM, the GI50 [45] was 4.13 µM and the CC50 [45, 56] was greater than 100 µM. For the same compound, the GI50 [46] was 970 nM, the CC50 [46, 56] was greater than 100 µM and the GI50 [47] was 3.75 µM. For the same compound, the CC50 [47, 56] was greater than 100 µM, the GI50 [48] was 580 nM and the CC50 [48, 56] was greater than 100 µM. It also gave a GI50 [49] of 3.79 µM, a CC50 [49, 56] greater than 100 µM and a GI50 [50] of 2760 nM. It also gave a CC50 [50, 56] greater than 100 µM, a GI50 [51] of 3.32 µM and a CC50 [51, 56] greater than 100 µM. It also gave a GI50 [52] greater than 100 µM, a CC50 [52, 56] greater than 100 µM and a GI50 [53] of 3.61 µM. For the same compound, the CC50 [53, 56] was greater than 100 µM, the GI50 [54] was 4.44 µM and the CC50 [54, 56] was greater than 100 µM. It also gave a GI50 [55] of 2740 nM and a CC50 [55, 56] greater than 100 µM.
